Converted amounts (≈) assume the structure as drawn.
Columns and labels:
[1] = target: Adenosine receptor A2a (Rattus norvegicus) (UniProt P30543); assay: Displacement of [3H]ZM-241385 from adenosine A2A receptor in rat striatal membrane at 10 uM relative to control; assay type: cell membranes; conditions: Striatum
[2] = target: T1, Adenosine receptor A1 (Rattus norvegicus, UniProt P25099); assay: Displacement of [3H]DPCPX from adenosine A1 receptor in rat cerebral cortex; assay type: tissue-based
T1 sequence (P25099 whole entry): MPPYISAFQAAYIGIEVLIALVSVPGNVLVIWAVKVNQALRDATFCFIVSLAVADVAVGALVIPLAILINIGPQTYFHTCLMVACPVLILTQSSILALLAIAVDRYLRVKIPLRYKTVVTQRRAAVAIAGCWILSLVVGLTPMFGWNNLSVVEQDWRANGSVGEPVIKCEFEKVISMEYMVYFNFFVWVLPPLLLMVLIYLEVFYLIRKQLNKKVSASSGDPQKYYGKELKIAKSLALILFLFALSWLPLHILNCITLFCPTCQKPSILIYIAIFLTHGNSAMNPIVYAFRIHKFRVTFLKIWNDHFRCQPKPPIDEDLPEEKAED
Procedure, shortened: (§1)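 Rat brain membranes (cerebral cortex for A1, striatum for A2A) homogenized in 10 mM EDTA/10 mM Na-HEPES pH 7.4 with protease inhibitors, washed, stored at -80 °C. 40-70 µg protein incubated in triplicate with radioligand plus seven competitor concentrations in HEPES/EDTA buffer with 2 units/mL adenosine deaminase, 2.5 h, 21 °C. A1: [3H]DPCPX 2 nM, nonspecific with 10 µM NECA; A2A: [3H]ZM241385 0.5-1.2 nM, nonspecific with 10 µM XAC. GF/C filtration; single-site fit, Cheng-Prusoff Ki.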

[3] = test system: Rattus norvegicus; assay: Sodium excretion level in po dosed rat diuresis model; assay type: ADME, organism-based
Procedure, shortened: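 Rats held in metabolic cages and dosed by gavage as 0.5% cmc suspension at several doses; urine collected for 4 h and sodium excretion (UNaV) measured.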

[4] = test system: Rattus norvegicus; assay: Volume of distribution in rat at 1 mg/kg, po; assay type: ADME, organism-based; set-up: dose 1 mg/kg, route oral; conditions: in vivo
Procedure, shortened: (§2)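 Rats given 1 mg/kg orally and intravenously to obtain pharmacokinetic parameters.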

[5] = Clearance in rat at 1 mg/kg, po; assay type: ADME, organism-based; set-up: dose 1 mg/kg, route oral; conditions: in vivo; procedure, shortened: as §2
[6] = Half life in rat 1 mg/kg, po; assay type: ADME, organism-based; set-up: dose 1 mg/kg, route oral; conditions: in vivo; procedure, shortened: as §2
[7] = Oral bioavailability in rat at 1 mg/kg, iv and po; assay type: ADME, organism-based; conditions: in vivo; procedure, shortened: as §2
[8] = (§3) AUC(last) in rat at 1 mg/kg, po; assay type: ADME, organism-based, Plasma; set-up: time 0 - last, dose 1 mg/kg, route oral; conditions: plasma; procedure, shortened: as §2
[9] = target: T1, Adenosine receptor A1; assay: Intrinsic activity at adenosine A1 receptor assessed as blockade of CPA in isolated spontaneously beating rat atria; assay type: functional; conditions: read-out: pA2 (converted)
[10] = target: T2, Adenosine receptor A3 (Homo sapiens, UniProt P0DMS8); assay: Displacement of [125I]ABA from human adenosine A3 receptor
T2 sequence (P0DMS8 whole entry): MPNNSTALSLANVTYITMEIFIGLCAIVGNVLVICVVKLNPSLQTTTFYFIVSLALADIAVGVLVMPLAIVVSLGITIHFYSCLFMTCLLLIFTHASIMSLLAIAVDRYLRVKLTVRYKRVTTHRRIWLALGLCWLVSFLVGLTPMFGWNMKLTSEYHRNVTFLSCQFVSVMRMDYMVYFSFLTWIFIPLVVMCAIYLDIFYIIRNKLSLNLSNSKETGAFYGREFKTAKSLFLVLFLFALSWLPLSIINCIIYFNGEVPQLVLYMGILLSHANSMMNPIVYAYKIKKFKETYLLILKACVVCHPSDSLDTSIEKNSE

[11] = target: T3, Adenosine receptor A2b (Homo sapiens, UniProt P29275); assay: Displacement of [125I]3-(4-aminobenzyl)-8-phenyloxyacetate-1-propyl-xanthine from human adenosine A2B receptor
T3 sequence (P29275 whole entry): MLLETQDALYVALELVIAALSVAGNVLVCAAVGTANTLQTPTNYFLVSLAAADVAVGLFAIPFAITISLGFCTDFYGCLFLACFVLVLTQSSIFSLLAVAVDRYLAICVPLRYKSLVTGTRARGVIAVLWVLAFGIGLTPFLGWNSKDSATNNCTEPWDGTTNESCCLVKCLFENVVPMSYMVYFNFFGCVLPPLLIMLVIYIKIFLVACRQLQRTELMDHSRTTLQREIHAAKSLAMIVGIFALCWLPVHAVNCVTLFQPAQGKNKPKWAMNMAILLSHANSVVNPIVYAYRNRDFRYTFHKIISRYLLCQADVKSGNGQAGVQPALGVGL

[12] = target: Adenosine receptor A2a (Rattus norvegicus, UniProt P30543); assay: Displacement of [3H]ZM-241385 from adenosine A2A receptor in rat striatal membrane; assay type: cell membranes, Striatum; procedure, shortened: as §1
Chain of Adenosine receptor A2a (Rattus norvegicus, UniProt P30543) (P30543 whole entry): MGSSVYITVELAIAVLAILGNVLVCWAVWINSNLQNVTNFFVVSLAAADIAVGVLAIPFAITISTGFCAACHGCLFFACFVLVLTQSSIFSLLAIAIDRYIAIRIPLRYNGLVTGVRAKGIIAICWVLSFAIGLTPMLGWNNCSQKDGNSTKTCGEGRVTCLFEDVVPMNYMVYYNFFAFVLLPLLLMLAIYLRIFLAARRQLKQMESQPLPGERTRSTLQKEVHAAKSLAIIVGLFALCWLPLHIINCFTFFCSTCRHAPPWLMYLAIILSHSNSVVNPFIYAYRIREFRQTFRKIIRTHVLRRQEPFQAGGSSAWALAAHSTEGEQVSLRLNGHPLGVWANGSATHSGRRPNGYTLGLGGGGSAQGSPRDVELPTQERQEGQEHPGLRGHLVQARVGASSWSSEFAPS

[13] = target: Adenosine receptor A2a (Homo sapiens, UniProt P29274); assay: Displacement of [125I]ZM-241385 from human adenosine A2A receptor
Chain of Adenosine receptor A2a (Homo sapiens, UniProt P29274) (P29274 whole entry): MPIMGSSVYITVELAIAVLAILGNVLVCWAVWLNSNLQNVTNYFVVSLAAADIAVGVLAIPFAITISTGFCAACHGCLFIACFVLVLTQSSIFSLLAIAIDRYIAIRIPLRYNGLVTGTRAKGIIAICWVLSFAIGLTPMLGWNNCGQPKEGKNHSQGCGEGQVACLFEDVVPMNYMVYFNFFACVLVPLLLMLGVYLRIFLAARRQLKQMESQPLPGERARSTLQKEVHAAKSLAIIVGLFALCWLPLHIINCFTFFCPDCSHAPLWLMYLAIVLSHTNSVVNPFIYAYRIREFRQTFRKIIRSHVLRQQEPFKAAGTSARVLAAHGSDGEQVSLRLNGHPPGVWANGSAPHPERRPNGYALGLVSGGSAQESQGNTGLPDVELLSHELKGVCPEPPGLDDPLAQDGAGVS

[14] = target: T4, Adenosine receptor A1 (Homo sapiens, UniProt P30542); assay: Displacement of [125I]ABA from human adenosine A1 receptor
T4 sequence (P30542 whole entry): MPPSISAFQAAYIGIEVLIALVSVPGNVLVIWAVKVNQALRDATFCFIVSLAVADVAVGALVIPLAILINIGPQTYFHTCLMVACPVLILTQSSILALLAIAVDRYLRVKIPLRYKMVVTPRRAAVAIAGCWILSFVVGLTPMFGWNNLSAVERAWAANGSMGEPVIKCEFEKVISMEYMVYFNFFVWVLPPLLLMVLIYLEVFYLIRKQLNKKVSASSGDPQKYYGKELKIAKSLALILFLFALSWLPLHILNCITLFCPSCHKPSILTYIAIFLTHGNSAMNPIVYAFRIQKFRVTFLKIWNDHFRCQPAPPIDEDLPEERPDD

[15] = target: Adenosine receptors; A1 & A2b (Homo sapiens) (UniProt P30542+P29275); assay: Selectivity for human adenosine A1 receptor over adenosine A2B receptor; assay type: protein assay
[16] = target: Adenosine receptors; A1 & A2a (Homo sapiens) (UniProt P30542+P29274); assay: Selectivity for human adenosine A1 receptor over adenosine A2A receptor; assay type: protein assay
Chain of Adenosine receptors; A1 & A2a (Homo sapiens) (P29274 whole entry, looked up, one chain of several): as the sequence (P29274 whole entry) above

[17] = Aqueous solubility of the compound; assay type: physicochemical
[18] = test system: Rattus norvegicus; assay: as §3; assay type: ADME, organism-based, Plasma; set-up: time 0 - last, dose 1 mg/kg, route oral; conditions: in vivo; procedure, shortened: as §2

Chain of Adenosine receptor A2a (Rattus norvegicus) (P30543 whole entry): as the sequence (P30543 whole entry) above

CCC[C@@H]1CN2C(=O)N(CCC)c3[nH]c(C45CCC(O)(CC4)CC5)nc3C2=N1
Activity [1]: 90%

CCCN1C(=O)N2C[C@H](C(C)CC)N=C2c2[nH]c(C34CCC(O)(CC3)CC4)nc21 (stereo partly specified)
Ki [2]: 0.014 µM | Activity [1]: 91%

CCCN1C(=O)N2C[C@@H](C(C)C)N=C2c2[nH]c(C34CCC(O)(CC3)CC4)nc21.Cl
ED50 [3]: 0.01 mg/kg | Vdss [4]: 1.7 L/kg | CL/F [5]: 21 mL/min/kg | half-life [6]: 2.9 h | bioavailability [7]: 54% | AUC(0-t) [8]: 810 ng·h/mL

CCCN1C(=O)N2C[C@@H](C(C)C)N=C2c2[nH]c(C34CCC(O)(CC3)CC4)nc21 [listing 1 of 2 here]
Kb [9]: 0.000126 µM | Ki [10]: > 10 µM | Ki [2]: 0.004 µM | Ki [11]: 2 µM | Ki [12]: 1.1 µM | Ki [13]: 1.6 µM | Ki [14]: 0.035 µM

CCCn1c(=O)c2nc(C34CCC(CCC(=O)O)(CC3)CC4)[nH]c2n(CCC)c1=O.Cl
ED50 [3]: 0.01 mg/kg | Vdss [4]: 0.3 L/kg | CL/F [5]: 1.6 mL/min/kg | half-life [6]: 3.1 h | bioavailability [7]: 99% | AUC(0-t) [8]: 10000 ng·h/mL

CCCN1C(=O)N2CC[C@@H](C)N=C2c2[nH]c(C34CCC(O)(CC3)CC4)nc21
Ki [2]: > 0.25 µM

CCCN1C(=O)N2C(=NC[C@H]2C)c2[nH]c(C34CCC(O)(CC3)CC4)nc21
Ki [2]: 0.051 µM

CCCn1c(=O)c2[nH]c(C34CCC(CCC(=O)O)(CC3)CC4)nc2n(CCC)c1=O [TONAPOFYLLINE]
Kb [9]: 0.000158 µM | Ki [10]: > 10 µM | Ki [2]: 0.001 µM | Ki [11]: 0.09 µM | Ki [13]: 6.4 µM

CCCn1c(=O)c2nc(C34CCC(O)(CC3)CC4)[nH]c2n(CCC)c1=O
Ratio Ki [15]: 215 | Ratio Ki [16]: 275

CCCN1C(=O)N2C[C@@H](CC)N=C2c2[nH]c(C34CCC(O)(CC3)CC4)nc21 [listing 1 of 2 here]
Ratio Ki [15]: 26 | Ratio Ki [16]: 200

CCCN1C(=O)N2C[C@@H](CC)N=C2c2[nH]c(C34CCC(O)(CC3)CC4)nc21 [listing 2 of 2 here]
Kb [9]: 0.00132 µM | Ki [10]: > 10 µM | Ki [2]: 0.006 µM | Ki [11]: 0.58 µM | Ki [12]: 2.7 µM | Ki [13]: 4.4 µM | Ki [14]: 0.022 µM

CCCN1C(=O)N2C[C@@H](CC)N=C2c2[nH]c(C34CCC(C(=O)O)(CC3)CC4)nc21
Activity [1]: 48%

CCCN1C(=O)N2C[C@H](CC)N=C2c2[nH]c(C34CCC(O)(CC3)CC4)nc21
Ki [2]: > 0.1 µM | Activity [1]: 70%

CCCN1C(=O)N2C[C@@H](Cc3ccccc3)N=C2c2[nH]c(C34CCC(O)(CC3)CC4)nc21
Activity [1]: 84%

CCCN1C(=O)N2C[C@@H](C(C)C)N=C2c2[nH]c(C34CCC(CCC(=O)O)(CC3)CC4)nc21 [listing 1 of 2 here]
Ratio Ki [15]: 69 | Ratio Ki [16]: 400 | Activity [1]: 74%

CCCN1C(=O)N2C[C@@H](C(C)C)N=C2c2[nH]c(C34CCC(CCC(=O)O)(CC3)CC4)nc21 [listing 2 of 2 here]
Ki [10]: > 10 µM | Ki [11]: 3.1 µM | Ki [13]: 18 µM | Ki [14]: 0.045 µM

CCCN1C(=O)N2C[C@@H](CC)N=C2c2[nH]c(C34CCC(O)(CC3)CC4)nc21.Cl
ED50 [3]: 0.01 mg/kg | Vdss [4]: 4.1 L/kg | CL/F [5]: 18 mL/min/kg | solubility [17]: 100 mg/mL | half-life [6]: 3.8 h | bioavailability [7]: 84% | AUC(0-t) [8]: 800 ng·h/mL

CCCN1C(=O)N2C[C@@H](C)N=C2c2[nH]c(C34CCC(O)(CC3)CC4)nc21
Ratio Ki [15]: 37 | Ki [11]: 2.2 µM | Activity [1]: 32% | Ki [14]: 0.06 µM

CCCN1C(=O)N2C[C@@H](CC)N=C2c2[nH]c(C34CCC(CCC(=O)O)(CC3)CC4)nc21
Ratio Ki [15]: 54 | Ki [10]: > 10 µM | Ratio Ki [16]: > 280 | Ki [11]: 1.9 µM | Ki [13]: > 10 µM | Activity [1]: 83% | Ki [14]: 0.035 µM

CCCN1C(=O)N2C[C@H](CC)N=C2c2[nH]c(C34CCC(C(=O)O)(CC3)CC4)nc21
Ki [2]: > 0.25 µM | Activity [1]: 80%

CCCN1C(=O)N2C[C@@H](CC(C)C)N=C2c2[nH]c(C34CCC(O)(CC3)CC4)nc21
Ki [2]: 0.17 µM | Activity [1]: 97%

CCCN1C(=O)N2CCN=C2c2[nH]c(C34CCC(O)(CC3)CC4)nc21
Ki [2]: > 0.1 µM | Activity [1]: 77%

CCCN1C(=O)N2C[C@@H](c3ccccc3)N=C2c2[nH]c(C34CCC(O)(CC3)CC4)nc21
Activity [1]: 79%

CCCN1C(=O)N2C[C@@H](C(C)C)N=C2c2[nH]c(C34CCC(O)(CC3)CC4)nc21 [listing 2 of 2 here]
Ratio Ki [15]: 57 | Ratio Ki [16]: 46

CCCN1C(=O)N2C[C@@H](C(C)C)N=C2c2[nH]c(C34CCC(CCC(=O)O)(CC3)CC4)nc21.Cl
ED50 [3]: 0.01 mg/kg | Vdss [4]: 0.9 L/kg | half-life [6]: 3.1 h | bioavailability [7]: 77% | AUC [18]: 2600 ng·h/mL

CCCn1c(=O)c2[nH]c(C34CCC(O)(CC3)CC4)nc2n(CCC)c1=O
Ki [10]: > 1 µM | Ki [2]: 0.0006 µM | solubility [17]: 0.1 mg/mL (≈ 277 µM) | Ki [11]: 0.43 µM | Ki [13]: 0.55 µM | Ki [14]: 0.002 µM

CCCN1C(=O)N2CC[C@@H](CC)N=C2c2[nH]c(C34CCC(O)(CC3)CC4)nc21
Ki [2]: > 0.25 µM

CCCN1C(=O)N2C(=NC[C@@H]2C)c2[nH]c(C34CCC(O)(CC3)CC4)nc21
Ki [2]: 0.069 µM

Source: ChEMBL document CHEMBL1137356, “Tricyclic imidazoline derivatives as potent and selective adenosine A1 receptor antagonists” (J Med Chem, 2006)
